Laboratory results: PMC9365243 (Chemical Science, 2022)

System: human monocyte-derived macrophages
Assay: Fluorophore uptake, fluorescence microscopy of macrophages
Type: cell-based
Conditions: 30 μM, 3 h, 37 °C, fluorescence microscopy (λex 492 nm, λem 518 nm)
Procedure, shortened: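 Human monocyte-derived macrophages were incubated for 3 h with 30 μM free fluorophore or fluorophore-labelled oligopeptide, with DMSO alone as negative control. Cells were then imaged by fluorescence microscopy in the green channel (λex = 492 nm, λem = 518 nm) and in light field to find where the fluorophore sat.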

O=C(O)c1ccc2c(c1)C(=O)OC21c2ccc(O)cc2Oc2cc(O)ccc21 [5-FAM, 5-carboxy-fluorescein]
uptake into cells (fluorophore localization): not able to penetrate the cell membrane
